Results from ChEMBL document CHEMBL1138529, “Efficacy, pharmacokinetics, and metabolism of tetrahydroquinoline inhibitors of Plasmodium falciparum protein farnesyltransferase” (Antimicrob Agents Chemother, 2007).
Calls of active or inactive are those of the source.

Key:
[1] = Cmax in BALB/c mouse at 50 mg/kg, po; type: ADME, organism-based; set-up: dose 50 mg/kg, route oral; details: in vivo
How it was run: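 50 mg/kg by oral gavage in 3% EtOH-7% Tween 80-90% normal saline to groups of three females (BALB/c mice, 8–10 weeks, tail bleed; Sprague-Dawley rats, 10–12 weeks, saphenous vein). Plasma extracted with acetonitrile/internal standard, LC/MS; means of three animals. Oral elimination half-life depends on absorption rate as well as elimination.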

Plasmodium falciparum [2] = test: Antiplasmodial activity against Plasmodium falciparum by [3H]hypoxanthine uptake; type: functional; details: read-out: ED50 (the source's name)
How it was run: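 Asynchronous P. falciparum (3D7 or K1) in RPMI 1640 with 20% heat-inactivated human A+ plasma, 0.5% parasitemia and 0.5% hematocrit; compound serially diluted, top final 5 μM, 48 h at 37°C under 5% CO2/5% O2/90% N2, then [8-3H]hypoxanthine 0.3 μCi added for 24 h.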

Plasmodium falciparum [3] = test: Antiplasmodial activity against chloroquine-sensitive Plasmodium falciparum 3D7 by [3H]hypoxanthine uptake; type: functional; details: read-out: ED50 (the source's name)
How it was run: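 Asynchronous cultures at 0.5% parasitemia and 0.5% hematocrit in RPMI 1640 with 20% heat-inactivated human A+ plasma, exposed to serially diluted inhibitor (top final 5 μM, from DMSO stock) under 5% CO2/5% O2/90% N2 at 37°C for 48 h. [3H]hypoxanthine was then added for 24 h and harvested counts were background-subtracted against DMSO-only controls. ED50 came from linear regression, as the mean of duplicates.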

[4] = AUC in Sprague-Dawley rat at 2 mg/kg, iv; type: ADME, organism-based; set-up: dose 2 mg/kg, route intravenous; details: plasma
How it was run: (§1)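 Three female Sprague-Dawley rats per group (10–12 weeks), jugular-vein catheterized; 2 mg/kg in 3% EtOH-7% Tween 80-90% normal saline given through the catheter. Plasma drawn from the catheter at set times, acetonitrile extraction with internal standard, LC/MS quantification.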

[5] = Elimination half life in Sprague-Dawley rat at 2 mg/kg, iv; type: ADME, organism-based; set-up: dose 2 mg/kg, route intravenous; details: in vivo, read-out: beta t1/2; how it was run: as §1
Rattus norvegicus [6] = test: Toxicity in Plasmodium berghei NK65 infected Sprague-Dawley rat assessed as effect on blood counts at 50 mg/kg, perorally administered every 12 hrs for 3 days; type: organism-based; set-up: dose 50 mg/kg, route oral; details: in vivo, po
How it was run: (§2)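 Female Sprague-Dawley rats, 10-12 weeks, n = 3 per schedule. Dosed 50 mg/kg by oral gavage every 8 h or every 12 h for 72 h. At the end of dosing, blood was sent to a clinical laboratory for complete blood counts, white cell differentials, electrolytes, glucose, renal function, liver enzymes and cholesterol.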

Rattus norvegicus [7] = test: Toxicity in Plasmodium berghei NK65 infected Sprague-Dawley rat assessed as effect on glucose levels at 50 mg/kg, perorally administered every 12 hrs for 3 days; type: organism-based; set-up: dose 50 mg/kg, route oral; details: in vivo, po, in the assay text read “every 8 hrs” for “every 12 hrs”; how it was run: as §2
Rattus norvegicus [8] = test: Toxicity in Plasmodium berghei NK65 infected Sprague-Dawley rat assessed as effect on cholesterol levels at 50 mg/kg, perorally administered every 12 hrs for 3 days; type: organism-based; set-up: dose 50 mg/kg, route oral; details: in vivo, po, in the assay text read “every 8 hrs” for “every 12 hrs”; how it was run: as §2
Rattus norvegicus [9] = test: Toxicity in Plasmodium berghei NK65 infected Sprague-Dawley rat assessed as effect on renal function at 50 mg/kg, perorally administered every 8 hrs for 3 days; type: organism-based; set-up: dose 50 mg/kg, route oral; details: in vivo, po; how it was run: as §2
Rattus norvegicus [10] = test: Toxicity in Plasmodium berghei NK65 infected Sprague-Dawley rat assessed as effect on liver enzyme levels at 50 mg/kg, perorally administered every 8 hrs for 3 days; type: organism-based; set-up: dose 50 mg/kg, route oral; details: in vivo, po; how it was run: as §2
Salmonella typhimurium [11] = test: Toxicity against Salmonella enterica serovar Typhimurium TA98; type: organism-based, Salmonella enterica subsp. enterica serovar Typhimurium; details: in vivo
How it was run: (§3)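 Ames fluctuation test in S. Typhimurium TA98 (frameshift) and TA100 (base substitution), with and without rat liver S9. Tested at 5, 10, 50 and 100 μM plus higher concentrations, 48 wells each, in histidine-free liquid medium for 96 h. Growth read spectrophotometrically by pH-indicator color change. Bacterial cytotoxicity assayed in parallel at the same concentrations.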

[12] = Inhibition of alpha1 adrenergic receptor at 10 uM
How it was run: (§4)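 Radioligand displacement screen at a 10 μM test concentration, run by a contract lab across a panel of 50 receptors, pharmacologically active ion channels and transporters. The read-out is the decrease in specific radiolabeled ligand binding, expressed as a percentage. A decrease above 50% was considered significant.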

[13] = molecular target: Beta-1 adrenergic receptor (Homo sapiens) (UniProt P08588); test: Inhibition of beta-1 adrenergic receptor at 10 uM
Beta-1 adrenergic receptor (Homo sapiens), sequence (P08588 whole entry, looked up): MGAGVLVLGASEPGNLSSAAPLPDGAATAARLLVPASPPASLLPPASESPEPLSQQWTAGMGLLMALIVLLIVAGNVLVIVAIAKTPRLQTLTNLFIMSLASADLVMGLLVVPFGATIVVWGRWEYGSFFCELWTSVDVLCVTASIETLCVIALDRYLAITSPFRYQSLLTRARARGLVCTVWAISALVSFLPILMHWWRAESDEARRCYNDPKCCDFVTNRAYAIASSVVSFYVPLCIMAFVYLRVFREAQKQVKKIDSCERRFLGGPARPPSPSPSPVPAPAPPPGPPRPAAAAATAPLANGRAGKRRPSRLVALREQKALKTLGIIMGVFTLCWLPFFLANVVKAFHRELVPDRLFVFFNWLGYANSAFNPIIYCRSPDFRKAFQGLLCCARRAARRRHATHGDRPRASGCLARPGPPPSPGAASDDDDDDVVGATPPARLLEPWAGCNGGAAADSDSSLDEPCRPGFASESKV
How it was run: (§5)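 Radioligand displacement at a contract lab across a panel of 50 receptors, ion channels and transporters, single test concentration 10 μM; loss of specific ligand binding reported as percent, with >50% decrease counted as significant.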

[14] = Inhibition of […] GABA-gated chloride channel at 10 uM; how it was run: as §4
[15] = molecular target: Melatonin receptor type 1A (Homo sapiens) (UniProt P48039); test: Inhibition of melatonin MT1 receptor at 10 uM; how it was run: as §5
Melatonin receptor type 1A (Homo sapiens), sequence (P48039 whole entry): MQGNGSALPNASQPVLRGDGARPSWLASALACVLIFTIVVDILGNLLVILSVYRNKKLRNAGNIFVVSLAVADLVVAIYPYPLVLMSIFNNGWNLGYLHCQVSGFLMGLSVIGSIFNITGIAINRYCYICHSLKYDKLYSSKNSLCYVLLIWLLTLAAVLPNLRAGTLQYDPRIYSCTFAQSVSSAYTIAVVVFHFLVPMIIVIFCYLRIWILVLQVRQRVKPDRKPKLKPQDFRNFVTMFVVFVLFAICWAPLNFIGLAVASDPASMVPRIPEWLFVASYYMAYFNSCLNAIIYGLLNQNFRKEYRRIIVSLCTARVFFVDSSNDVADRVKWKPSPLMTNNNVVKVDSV

[16] = molecular target: Muscarinic acetylcholine receptor M2 (Homo sapiens) (UniProt P08172); test: Inhibition of muscarinic M2 receptor at 10 uM; how it was run: as §5
[17] = molecular target: 5-hydroxytryptamine receptor 2A (Homo sapiens) (UniProt P28223); test: Inhibition of 5HT2A receptor at 10 uM
How it was run: (§6)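 Radioligand displacement screen by a contractor across 50 receptors, ion channels and transporters, test compound at 10 μM; decrease in specific ligand binding expressed as percentage, with >50% decrease taken as significant.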

[18] = molecular target: 5-hydroxytryptamine receptor 5A (Homo sapiens) (UniProt P47898); test: Inhibition of 5HT5A receptor at 10 uM; how it was run: as §6
[19] = molecular target: 5-hydroxytryptamine receptor 6 (Homo sapiens) (UniProt P50406); test: Inhibition of 5HT6 receptor at 10 uM; how it was run: as §6
5-hydroxytryptamine receptor 6 (Homo sapiens), sequence (P50406 whole entry): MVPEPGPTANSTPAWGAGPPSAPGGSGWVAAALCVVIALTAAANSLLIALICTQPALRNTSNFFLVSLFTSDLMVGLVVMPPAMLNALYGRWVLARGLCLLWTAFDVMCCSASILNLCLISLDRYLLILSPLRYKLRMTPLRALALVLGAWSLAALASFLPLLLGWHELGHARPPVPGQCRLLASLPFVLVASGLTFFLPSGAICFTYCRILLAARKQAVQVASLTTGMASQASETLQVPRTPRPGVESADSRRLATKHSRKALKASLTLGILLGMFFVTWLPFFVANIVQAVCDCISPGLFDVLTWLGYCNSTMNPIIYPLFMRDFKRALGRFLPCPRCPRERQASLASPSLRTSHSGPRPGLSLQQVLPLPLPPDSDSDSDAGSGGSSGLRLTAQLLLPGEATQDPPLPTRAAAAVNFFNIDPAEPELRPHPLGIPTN

[20] = molecular target: 5-hydroxytryptamine receptor 7 (Homo sapiens) (UniProt P34969); test: Inhibition of 5HT7 receptor at 10 uM; how it was run: as §6
[21] = molecular target: B2 bradykinin receptor (Homo sapiens) (UniProt P30411); test: Inhibition of bradykinin B2 receptor at 10 uM; how it was run: as §5
B2 bradykinin receptor (Homo sapiens), sequence (P30411 whole entry): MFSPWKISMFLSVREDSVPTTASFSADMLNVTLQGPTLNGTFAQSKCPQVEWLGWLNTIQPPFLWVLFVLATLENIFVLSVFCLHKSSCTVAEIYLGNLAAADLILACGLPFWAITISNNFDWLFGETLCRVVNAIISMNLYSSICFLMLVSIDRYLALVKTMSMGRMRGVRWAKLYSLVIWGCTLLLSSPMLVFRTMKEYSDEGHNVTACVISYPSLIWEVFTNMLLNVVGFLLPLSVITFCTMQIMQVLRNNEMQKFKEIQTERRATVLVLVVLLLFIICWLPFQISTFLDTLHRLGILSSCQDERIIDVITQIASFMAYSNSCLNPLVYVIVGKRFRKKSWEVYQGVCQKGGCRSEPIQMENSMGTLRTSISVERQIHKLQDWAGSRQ

[22] = molecular target: C-C chemokine receptor type 1 (Homo sapiens) (UniProt P32246); test: Inhibition of CCR1 receptor at 10 uM; how it was run: as §6
[23] = molecular target: Endothelin-1 receptor (Homo sapiens) (UniProt P25101); test: Inhibition of ETA receptor at 10 uM; how it was run: as §6
Endothelin-1 receptor (Homo sapiens), sequence (P25101 whole entry): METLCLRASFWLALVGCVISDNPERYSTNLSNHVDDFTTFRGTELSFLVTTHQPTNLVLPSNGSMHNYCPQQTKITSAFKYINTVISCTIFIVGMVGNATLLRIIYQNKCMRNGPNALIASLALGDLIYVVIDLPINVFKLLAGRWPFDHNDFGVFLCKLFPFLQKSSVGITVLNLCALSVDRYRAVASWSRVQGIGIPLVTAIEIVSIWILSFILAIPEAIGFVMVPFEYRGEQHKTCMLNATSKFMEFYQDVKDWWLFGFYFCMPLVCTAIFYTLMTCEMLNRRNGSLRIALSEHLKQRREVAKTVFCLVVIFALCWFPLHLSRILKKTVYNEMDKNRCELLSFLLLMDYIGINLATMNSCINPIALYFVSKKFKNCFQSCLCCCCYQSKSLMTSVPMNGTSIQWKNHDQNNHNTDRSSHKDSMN

[24] = molecular target: Melanocortin receptor 4 (Homo sapiens) (UniProt P32245); test: Inhibition of MC4 receptor at 10 uM; how it was run: as §6
Melanocortin receptor 4 (Homo sapiens), sequence (P32245 whole entry): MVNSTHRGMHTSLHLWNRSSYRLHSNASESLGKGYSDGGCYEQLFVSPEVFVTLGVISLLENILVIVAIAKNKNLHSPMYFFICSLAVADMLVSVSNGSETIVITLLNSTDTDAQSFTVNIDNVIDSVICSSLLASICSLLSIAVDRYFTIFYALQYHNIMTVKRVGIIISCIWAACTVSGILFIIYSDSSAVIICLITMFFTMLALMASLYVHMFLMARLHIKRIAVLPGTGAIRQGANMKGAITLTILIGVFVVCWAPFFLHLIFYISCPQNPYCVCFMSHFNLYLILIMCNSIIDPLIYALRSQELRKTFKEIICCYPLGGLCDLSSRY

[25] = molecular target: Neuromedin-K receptor (Homo sapiens) (UniProt P29371); test: Inhibition of NK3 receptor at 10 uM; how it was run: as §6
Neuromedin-K receptor (Homo sapiens), sequence (P29371 whole entry): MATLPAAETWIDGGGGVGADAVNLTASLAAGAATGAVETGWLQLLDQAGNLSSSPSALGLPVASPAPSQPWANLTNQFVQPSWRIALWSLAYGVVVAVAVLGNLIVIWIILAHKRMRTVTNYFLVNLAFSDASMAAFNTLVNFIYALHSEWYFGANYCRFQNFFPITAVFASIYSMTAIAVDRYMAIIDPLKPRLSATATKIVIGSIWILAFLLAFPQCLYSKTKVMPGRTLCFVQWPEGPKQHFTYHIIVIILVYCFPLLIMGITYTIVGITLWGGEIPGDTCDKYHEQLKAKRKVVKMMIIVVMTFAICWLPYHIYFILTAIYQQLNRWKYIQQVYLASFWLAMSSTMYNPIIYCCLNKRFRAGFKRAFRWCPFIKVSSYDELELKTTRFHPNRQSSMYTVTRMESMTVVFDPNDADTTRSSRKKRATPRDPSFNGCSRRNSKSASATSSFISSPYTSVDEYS

[26] = molecular target: Neuropeptide Y receptor type 1 (Homo sapiens) (UniProt P25929); test: Inhibition of neuropeptide Y1 receptor at 10 uM; how it was run: as §5
Neuropeptide Y receptor type 1 (Homo sapiens), sequence (P25929 whole entry): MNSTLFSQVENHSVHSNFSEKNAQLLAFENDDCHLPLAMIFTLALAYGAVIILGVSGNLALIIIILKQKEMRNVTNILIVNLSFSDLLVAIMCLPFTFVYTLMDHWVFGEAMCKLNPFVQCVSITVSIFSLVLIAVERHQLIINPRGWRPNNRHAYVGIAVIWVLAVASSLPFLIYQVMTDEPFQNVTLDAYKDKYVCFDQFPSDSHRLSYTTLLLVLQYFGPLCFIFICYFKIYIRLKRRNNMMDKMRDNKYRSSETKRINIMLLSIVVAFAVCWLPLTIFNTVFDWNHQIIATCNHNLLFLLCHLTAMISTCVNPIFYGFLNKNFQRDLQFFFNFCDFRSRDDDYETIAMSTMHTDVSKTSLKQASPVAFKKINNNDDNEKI

[27] = molecular target: Mu-type opioid receptor (Homo sapiens) (UniProt P35372); test: Inhibition of mu opioid receptor at 10 uM; how it was run: as §5
Mu-type opioid receptor (Homo sapiens), sequence (P35372 whole entry): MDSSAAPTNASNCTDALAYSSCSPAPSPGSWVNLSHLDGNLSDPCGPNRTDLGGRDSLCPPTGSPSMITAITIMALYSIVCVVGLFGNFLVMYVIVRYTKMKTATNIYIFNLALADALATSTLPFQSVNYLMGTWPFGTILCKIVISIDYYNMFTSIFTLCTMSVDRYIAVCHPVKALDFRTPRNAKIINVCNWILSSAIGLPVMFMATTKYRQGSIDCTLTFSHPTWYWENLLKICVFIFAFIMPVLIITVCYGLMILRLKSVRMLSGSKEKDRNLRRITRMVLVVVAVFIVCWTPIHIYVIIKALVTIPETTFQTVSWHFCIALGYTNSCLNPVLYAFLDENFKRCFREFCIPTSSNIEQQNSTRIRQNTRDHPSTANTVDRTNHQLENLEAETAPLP

[28] = molecular target: Vasopressin V1a receptor (Homo sapiens) (UniProt P37288); test: Inhibition of vasopressin V1a receptor at 10 uM; how it was run: as §5
Vasopressin V1a receptor (Homo sapiens), sequence (P37288 whole entry, looked up): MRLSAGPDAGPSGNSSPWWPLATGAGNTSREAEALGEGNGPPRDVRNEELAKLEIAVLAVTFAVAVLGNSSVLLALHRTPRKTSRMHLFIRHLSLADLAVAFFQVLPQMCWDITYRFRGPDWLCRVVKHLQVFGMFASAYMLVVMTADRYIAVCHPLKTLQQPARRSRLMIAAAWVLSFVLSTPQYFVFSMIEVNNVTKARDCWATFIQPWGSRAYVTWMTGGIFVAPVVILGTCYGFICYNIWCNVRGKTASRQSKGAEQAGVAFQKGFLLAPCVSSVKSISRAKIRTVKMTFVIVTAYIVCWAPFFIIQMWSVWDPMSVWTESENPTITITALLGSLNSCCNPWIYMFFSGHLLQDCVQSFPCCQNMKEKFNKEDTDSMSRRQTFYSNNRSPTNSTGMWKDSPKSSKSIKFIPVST

Salmonella typhimurium [29] = test: Toxicity against Salmonella enterica serovar Typhimurium TA100; type: organism-based, Salmonella enterica subsp. enterica serovar Typhimurium; details: in vivo; how it was run: as §3
[30] = Inhibition of SKCa channel at 10 uM; how it was run: as §4
[31] = molecular target: Sodium-dependent noradrenaline transporter (Homo sapiens) (UniProt P23975); test: Inhibition of NET at 10 uM; how it was run: as §6
Sodium-dependent noradrenaline transporter (Homo sapiens), sequence (P23975 whole entry): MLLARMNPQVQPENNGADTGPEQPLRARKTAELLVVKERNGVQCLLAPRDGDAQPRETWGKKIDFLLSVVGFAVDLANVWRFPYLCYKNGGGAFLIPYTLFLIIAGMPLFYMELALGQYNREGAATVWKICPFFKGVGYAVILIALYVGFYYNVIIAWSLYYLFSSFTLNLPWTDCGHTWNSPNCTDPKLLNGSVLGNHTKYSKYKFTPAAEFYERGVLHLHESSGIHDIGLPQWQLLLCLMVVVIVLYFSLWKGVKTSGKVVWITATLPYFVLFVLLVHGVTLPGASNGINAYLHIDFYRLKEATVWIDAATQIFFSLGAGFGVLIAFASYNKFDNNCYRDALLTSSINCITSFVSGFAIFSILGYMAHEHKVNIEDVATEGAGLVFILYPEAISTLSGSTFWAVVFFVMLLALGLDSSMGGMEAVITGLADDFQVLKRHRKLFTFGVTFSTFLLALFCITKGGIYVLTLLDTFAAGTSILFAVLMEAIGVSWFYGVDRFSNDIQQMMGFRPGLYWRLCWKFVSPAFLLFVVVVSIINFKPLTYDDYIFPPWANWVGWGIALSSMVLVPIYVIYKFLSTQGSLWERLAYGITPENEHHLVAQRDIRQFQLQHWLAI

Plasmodium berghei = test: Antiplasmodial activity as reduced parasitaemia against Plasmodium berghei NK65 infected Sprague-Dawley rat at 50 mg/kg every 12 hrs peroral dose for 3 days

Compound: COC(=O)N1CCC(CN(C2Cc3cc(C#N)ccc3N(Cc3cncn3C)C2)S(=O)(=O)c2ccccn2)CC1 (configuration not stated)
- Cmax [1]: 4.2 µM
- EC50 (Plasmodium falciparum [2]): 18 nM
- EC50 (Plasmodium falciparum [3]): 16 nM
- AUC [4]: 0.533 µM·h
- half-life [5]: 17 min
- Activity (Rattus norvegicus [6]): Non-toxic
- Activity (Rattus norvegicus [7]): Non-toxic
- Activity (Rattus norvegicus [8]): Non-toxic
- Activity (Rattus norvegicus [9]): Non-toxic
- Activity (Rattus norvegicus [10]): Non-toxic
- Activity (Salmonella typhimurium [11]): Non-toxic
- inhibition [12]: inactive
- inhibition [13]: inactive
- inhibition [14]: inactive
- inhibition [15]: inactive
- inhibition [16]: 77%
- inhibition [17]: inactive
- inhibition [18]: inactive
- inhibition [19]: inactive
- inhibition [20]: inactive
- inhibition [21]: inactive
- inhibition [22]: inactive
- inhibition [23]: inactive
- inhibition [24]: inactive
- inhibition [25]: inactive
- inhibition [26]: inactive
- inhibition [27]: inactive
- inhibition [28]: 81%
- Activity (Salmonella typhimurium [29]): Non-toxic
- inhibition [30]: inactive
- inhibition [31]: inactive
- Activity (Plasmodium berghei): inactive
